16 compounds from ChEMBL document CHEMBL3352129, “Synthesis and biological activity of cyclolinopeptide A analogues modified with γ(3)-bis(homophenylalanine)” (Eur J Med Chem, 2014) can be followed below.

The source made the active and inactive calls. The rule behind the calls is not given here. Numbered stars: 1 amine (or outer) side, 2 acyl side, 3 side chain; on linkers, the order of the positions; unused ones are H or OH. Square brackets hold non-standard residues; d marks the D form. Peptide text beside a SMILES is read from it. GABA(3S-Bn) = O=C(C[C@@H](CN[*:1])Cc1ccccc1)[*:2]; GABA(3R-Bn) = O=C(C[C@H](CN[*:1])Cc1ccccc1)[*:2]

Data set [1] has as its system PBMC. In words: Antiproliferative activity against human PBMC assessed as inhibition of PHA-induced proliferation at 1 to 100 ug/ml. The format is functional, cell-based. In short, it runs like this:
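Human PBMC from a single donor were isolated on a ficoll gradient and plated at 2×10^5 cells/well in RPMI-1640 with 10% FCS. Stimulation was PHA 5 μg/mL. Compounds were tested at 1, 10 and 100 μg/mL, with DMSO dilutions as control. After 4 days, proliferation was read by MTT. Result is mean OD of quadruplicate wells ± SE.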

Data set [2] concerns PBMC. In words: Cytotoxicity against human PBMC cells at 1 to 100 ug/ml after 24 hrs by MTT assay. The data set is classed as cell-based. In short, it runs like this: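 Human PBMC from a single donor were plated at 3×10^5/well in RPMI-1640 with 10% FCS. Compounds at 1, 10 or 100 μg/mL were added for 24 h. Viability was read by MTT and expressed as percent viable cells versus matching DMSO controls.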
Background: Formazan colour is commonly taken as a measure of viable cells.

Data set [3] has as its system Blood. Description: Inhibition of LPS-induced TNFalpha secretion in human whole blood cells at 25 ug/ml by immune assay. The data set is classed as functional. In short, it runs like this: (§1)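 Venous blood from a single donor was diluted 10× in RPMI-1640 and stimulated with E. coli LPS 1 μg/mL, serotype 0:111:B4. Compounds were added at 5 or 25 μg/mL, with DMSO dilutions as controls. After overnight culture, supernatants were frozen at −20 °C. TNF-α was then measured by ELISA.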

The nature of data set [4]: Retention time of the compound. The data set is classed as physicochemical.
Data set [5] deals with Blood. Description: Stimulation of LPS-induced TNFalpha secretion in human whole blood cells at 25 ug/ml by immuno assay. The format is functional, cell-based. In short, it runs like this: as §1
Data set [6] concerns Blood. Description: Stimulation of LPS-induced TNFalpha secretion in human whole blood cells at 5 ug/ml by immuno assay. The format is functional, cell-based. In short, it runs like this: as §1
The subject of data set [7] is Blood. In words: Inhibition of LPS-induced TNFalpha secretion in human whole blood cells at 5 ug/ml by immune assay. The format is functional. In short, it runs like this:
as §1

In data set [8] the test system is Mus musculus. In words: Immunosuppressive effect in ovalbumin-induced mouse delayed type hypersensitivity model assessed as inhibition of DTH reaction at 100 ug, ip treated 2 hrs before elicitation of DTH reaction with secoond dose of antigen. The format is functional, organism-based. In short, it runs like this: (§2)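 CBA mice were sensitized s.c. at tail base with 5 μg OVA in complete Freund's adjuvant. After 4 days they were challenged with 50 μg OVA in incomplete adjuvant in hind foot pads. Swelling was measured by caliper 24 h later. Unsensitized challenged mice gave background. Compounds in DMSO/saline were given i.p. 2 h before sensitization or 2 h before elicitation, with solvent controls. Result: 5 mice/group, DTH units (10^-2 cm) ± SE.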

Data set [9] concerns Mus musculus. In words: Immunosuppressive effect in ovalbumin-induced mouse delayed type hypersensitivity model assessed as inhibition of DTH reaction at 100 ug, ip treated 2 hrs before ovalbumin sensitization. The format is functional. In short, it runs like this:
as §2

One may read the inhibition as the drop in the measured response relative to a control, in per cent. `CC[C@H](C)[C@H](N)C(=O)N[C@H](C(=O)N[C@@H](CC(C)C)C(=O)N[C@H](C(=O)N1CCC[C@H]1C(=O)N1CCC[C@H]1C(=O)N[C@@H](Cc1ccccc1)C(=O)NC[C@@H](CC(=O)N[C@@H](CC(C)C)C(=O)O)Cc1ccccc1)C(C)C)[C@@H](C)CC` (H-IILVPPF[GABA(3R-Bn)]L-OH): in the data set with PBMC [1], the inhibition entry was “inactive”. Moreover, the Activity result with PBMC [2] is given as “Non-toxic”. In the data set on Blood [3], the inhibition entry is “Active”. Further, the Retention_time in data set [4] stood at 14.168 min.
On to `CC[C@H](C)[C@H](N)C(=O)N[C@H](C(=O)N[C@@H](CC(C)C)C(=O)N[C@H](C(=O)N1CCC[C@H]1C(=O)N1CCC[C@H]1C(=O)N[C@@H](Cc1ccccc1)C(=O)NC[C@H](CC(=O)N[C@@H](CC(C)C)C(=O)O)Cc1ccccc1)C(C)C)[C@@H](C)CC` (H-IILVPPF[GABA(3S-Bn)]L-OH), for which, in the data set with PBMC [1], the inhibition result is “inactive”. Also, the Activity entry in the data set on PBMC [2] is listed as “Non-toxic”. The result with Blood [5] and in the data set on Blood [6] was Active. Further, the Retention_time in data set [4] amounted to 13.177 min.
In the case of `CC[C@H](C)[C@H](N)C(=O)N[C@H](C(=O)N[C@@H](CC(C)C)C(=O)N[C@H](C(=O)N1CCC[C@H]1C(=O)N1CCC[C@H]1C(=O)NC[C@@H](CC(=O)N[C@@H](Cc1ccccc1)C(=O)N[C@@H](CC(C)C)C(=O)O)Cc1ccccc1)C(C)C)[C@@H](C)CC` (H-IILVPP[GABA(3R-Bn)]FL-OH), in the data set on PBMC [1], the inhibition result was “inactive”. In addition, the inhibition result in the data set with Blood [7] and in the data set with Blood [3] was “Active” each time. In addition, in the data set with PBMC [2], the Activity entry is “Non-toxic”. Also, the Retention_time in data set [4] came out at 13.383 min.
For `CC[C@H](C)[C@H](N)C(=O)N[C@H](C(=O)N[C@@H](CC(C)C)C(=O)N[C@H](C(=O)N1CCC[C@H]1C(=O)N1CCC[C@H]1C(=O)NC[C@@H](CC(=O)NC[C@@H](CC(=O)N[C@@H](CC(C)C)C(=O)O)Cc1ccccc1)Cc1ccccc1)C(C)C)[C@@H](C)CC` (H-IILVPP[GABA(3R-Bn)][GABA(3R-Bn)]L-OH), the inhibition result in the data set with PBMC [1] is “inactive”. The inhibition result with Mus musculus [8], with Blood [7], with Blood [3] and with Mus musculus [9] was “Active” each time. The Activity entry in the data set with PBMC [2] was “Non-toxic”. Also, the “inhibition (INH)” value with Mus musculus [9] was found to be 50%. The Retention_time in [4] is 14.073 min.
As to `CC[C@H](C)[C@H](N)C(=O)N[C@H](C(=O)N[C@@H](CC(C)C)C(=O)N[C@H](C(=O)N1CCC[C@H]1C(=O)N1CCC[C@H]1C(=O)NC[C@@H](CC(=O)NC[C@H](CC(=O)N[C@@H](CC(C)C)C(=O)O)Cc1ccccc1)Cc1ccccc1)C(C)C)[C@@H](C)CC` (H-IILVPP[GABA(3R-Bn)][GABA(3S-Bn)]L-OH), in the data set with PBMC [1], the inhibition entry was “inactive”. Further, in the data set on PBMC [2], the Activity result is given as “Non-toxic”. For the same compound, the result in the data set with Blood [5] and in the data set with Blood [6] was Active. Also, the Retention_time in data set [4] worked out at 13.085 min.
On to `CC[C@H](C)[C@H](N)C(=O)N[C@H](C(=O)N[C@@H](CC(C)C)C(=O)N[C@H](C(=O)N1CCC[C@H]1C(=O)N1CCC[C@H]1C(=O)NC[C@H](CC(=O)N[C@@H](Cc1ccccc1)C(=O)N[C@@H](CC(C)C)C(=O)O)Cc1ccccc1)C(C)C)[C@@H](C)CC` (H-IILVPP[GABA(3S-Bn)]FL-OH), for which the inhibition entry with PBMC [1] is “inactive”. The Activity result in the data set with PBMC [2] was “Non-toxic”. In addition, the result in the data set on Blood [5] and in the data set on Blood [6] was Active. In addition, in data set [4], the Retention_time is on record as 12.69 min.
Turning to `CC[C@H](C)[C@H](N)C(=O)N[C@H](C(=O)N[C@@H](CC(C)C)C(=O)N[C@H](C(=O)N1CCC[C@H]1C(=O)N1CCC[C@H]1C(=O)NC[C@H](CC(=O)NC[C@@H](CC(=O)N[C@@H](CC(C)C)C(=O)O)Cc1ccccc1)Cc1ccccc1)C(C)C)[C@@H](C)CC` (H-IILVPP[GABA(3S-Bn)][GABA(3R-Bn)]L-OH), in the data set with PBMC [1], the inhibition result is “inactive”. For the same compound, the Activity result in the data set with PBMC [2] is “Non-toxic”. Besides, in [4], the Retention_time was 13.938 min.
Regarding `CC[C@H](C)[C@H](N)C(=O)N[C@H](C(=O)N[C@@H](CC(C)C)C(=O)N[C@H](C(=O)N1CCC[C@H]1C(=O)N1CCC[C@H]1C(=O)NC[C@H](CC(=O)NC[C@H](CC(=O)N[C@@H](CC(C)C)C(=O)O)Cc1ccccc1)Cc1ccccc1)C(C)C)[C@@H](C)CC` (H-IILVPP[GABA(3S-Bn)][GABA(3S-Bn)]L-OH), the inhibition result with PBMC [1] was “inactive”. For the same compound, the Activity result in the data set on PBMC [2] is reported as “Non-toxic”. Further, the outcome with Blood [5] and in the data set with Blood [6] was Active. The compound also showed a Retention_time in data set [4] of 13.233 min.
For `CC[C@H](C)[C@@H]1NC(=O)[C@H](CC(C)C)NC(=O)[C@H](Cc2ccccc2)NC(=O)C[C@@H](Cc2ccccc2)CNC(=O)[C@@H]2CCCN2C(=O)[C@@H]2CCCN2C(=O)[C@H](C(C)C)NC(=O)[C@H](CC(C)C)NC(=O)[C@H]([C@@H](C)CC)NC1=O` (cyclo(FLIILVPP[GABA(3R-Bn)])), the inhibition result in the data set with PBMC [1] is “Active”. Besides, the Activity entry in the data set with PBMC [2] is recorded as “Dose-dependent effect”. This compound registered a Retention_time in data set [4] of 10.033 min.
On the same counts, the results for `CC[C@H](C)[C@@H]1NC(=O)[C@H](CC(C)C)NC(=O)[C@H](Cc2ccccc2)NC(=O)C[C@H](Cc2ccccc2)CNC(=O)[C@@H]2CCCN2C(=O)[C@@H]2CCCN2C(=O)[C@H](C(C)C)NC(=O)[C@H](CC(C)C)NC(=O)[C@H]([C@@H](C)CC)NC1=O` (cyclo(FLIILVPP[GABA(3S-Bn)])) are “Active”, “Dose-dependent effect” and 9.89 min.
Taken in the same sequence, the figures for `CC[C@H](C)[C@@H]1NC(=O)[C@H](CC(C)C)NC(=O)C[C@@H](Cc2ccccc2)CNC(=O)[C@H](Cc2ccccc2)NC(=O)[C@@H]2CCCN2C(=O)[C@@H]2CCCN2C(=O)[C@H](C(C)C)NC(=O)[C@H](CC(C)C)NC(=O)[C@H]([C@@H](C)CC)NC1=O` (cyclo(F[GABA(3R-Bn)]LIILVPP)) were “Active”, “Dose-dependent effect” and 11.87 min.
Turning to `CC[C@H](C)[C@@H]1NC(=O)[C@H](CC(C)C)NC(=O)C[C@H](Cc2ccccc2)CNC(=O)[C@H](Cc2ccccc2)NC(=O)[C@@H]2CCCN2C(=O)[C@@H]2CCCN2C(=O)[C@H](C(C)C)NC(=O)[C@H](CC(C)C)NC(=O)[C@H]([C@@H](C)CC)NC1=O` (cyclo(F[GABA(3S-Bn)]LIILVPP)), the inhibition entry in the data set on PBMC [1], with Mus musculus [8] and in the data set on Mus musculus [9] was “Active” each time. For the same compound, at 5 µg/mL the inhibition in the data set on Blood [7] was 55%. Moreover, the Activity result in the data set on PBMC [2] is “Non-toxic”. This compound also displayed an inhibition at 25 µg/mL with Blood [3] of 42%. The Retention_time in [4] is listed as 11.63 min.
On to `CC[C@H](C)[C@@H]1NC(=O)[C@H](CC(C)C)NC(=O)C[C@@H](Cc2ccccc2)CNC(=O)C[C@@H](Cc2ccccc2)CNC(=O)[C@@H]2CCCN2C(=O)[C@@H]2CCCN2C(=O)[C@H](C(C)C)NC(=O)[C@H](CC(C)C)NC(=O)[C@H]([C@@H](C)CC)NC1=O` (cyclo(IILVPP[GABA(3R-Bn)][GABA(3R-Bn)]L)), for which the inhibition entry in the data set with PBMC [1] is “Active”. In the data set on PBMC [2], the Activity result is on record as “Dose-dependent effect”. Also, the Retention_time in [4] is reported as 9.242 min.
Taken in the same sequence, the figures for `CC[C@H](C)[C@@H]1NC(=O)[C@H](CC(C)C)NC(=O)C[C@H](Cc2ccccc2)CNC(=O)C[C@@H](Cc2ccccc2)CNC(=O)[C@@H]2CCCN2C(=O)[C@@H]2CCCN2C(=O)[C@H](C(C)C)NC(=O)[C@H](CC(C)C)NC(=O)[C@H]([C@@H](C)CC)NC1=O` (cyclo(IILVPP[GABA(3R-Bn)][GABA(3S-Bn)]L)) were “Active”, “Dose-dependent effect” and 9.605 min.
Taken in the same sequence, the figures for `CC[C@H](C)[C@@H]1NC(=O)[C@H](CC(C)C)NC(=O)C[C@@H](Cc2ccccc2)CNC(=O)C[C@H](Cc2ccccc2)CNC(=O)[C@@H]2CCCN2C(=O)[C@@H]2CCCN2C(=O)[C@H](C(C)C)NC(=O)[C@H](CC(C)C)NC(=O)[C@H]([C@@H](C)CC)NC1=O` (cyclo(IILVPP[GABA(3S-Bn)][GABA(3R-Bn)]L)) were “Active”, “Dose-dependent effect” and 10.543 min.
On the same counts, the results for `CC[C@H](C)[C@@H]1NC(=O)[C@H](CC(C)C)NC(=O)C[C@H](Cc2ccccc2)CNC(=O)C[C@H](Cc2ccccc2)CNC(=O)[C@@H]2CCCN2C(=O)[C@@H]2CCCN2C(=O)[C@H](C(C)C)NC(=O)[C@H](CC(C)C)NC(=O)[C@H]([C@@H](C)CC)NC1=O` (cyclo(IILVPP[GABA(3S-Bn)][GABA(3S-Bn)]L)) are “Active”, “Dose-dependent effect” and 10.11 min.
